According to paper PMC3824626 (Bioorganic & medicinal chemistry letters, 2013):
Entries after “also recorded” stand apart in the source; their conditions may differ.

What was measured:
BLM helicase = BLM helicase (Homo sapiens, UniProt P54132); experiment: gel-based BLM DNA unwinding assay; type: biochemical; conditions: for IC50 (BLM): gel-based BLM DNA unwinding assay
[1] = kinetic aqueous solubility; type: physicochemical; conditions: aqueous/DMSO solubility compared with other analogs
How it was run: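 Kinetic aqueous solubility in PBS buffer, pH 7.4. It was measured by chemiluminescent nitrogen detection (CLND) at an outside laboratory and in-house by UV-Vis detection.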

BLM ATPase activity = BLM ATPase activity (Homo sapiens, UniProt P54132); experiment: BLM ATPase kinetic analysis; type: biochemical
Sequence of BLM ATPase activity (P54132 whole entry): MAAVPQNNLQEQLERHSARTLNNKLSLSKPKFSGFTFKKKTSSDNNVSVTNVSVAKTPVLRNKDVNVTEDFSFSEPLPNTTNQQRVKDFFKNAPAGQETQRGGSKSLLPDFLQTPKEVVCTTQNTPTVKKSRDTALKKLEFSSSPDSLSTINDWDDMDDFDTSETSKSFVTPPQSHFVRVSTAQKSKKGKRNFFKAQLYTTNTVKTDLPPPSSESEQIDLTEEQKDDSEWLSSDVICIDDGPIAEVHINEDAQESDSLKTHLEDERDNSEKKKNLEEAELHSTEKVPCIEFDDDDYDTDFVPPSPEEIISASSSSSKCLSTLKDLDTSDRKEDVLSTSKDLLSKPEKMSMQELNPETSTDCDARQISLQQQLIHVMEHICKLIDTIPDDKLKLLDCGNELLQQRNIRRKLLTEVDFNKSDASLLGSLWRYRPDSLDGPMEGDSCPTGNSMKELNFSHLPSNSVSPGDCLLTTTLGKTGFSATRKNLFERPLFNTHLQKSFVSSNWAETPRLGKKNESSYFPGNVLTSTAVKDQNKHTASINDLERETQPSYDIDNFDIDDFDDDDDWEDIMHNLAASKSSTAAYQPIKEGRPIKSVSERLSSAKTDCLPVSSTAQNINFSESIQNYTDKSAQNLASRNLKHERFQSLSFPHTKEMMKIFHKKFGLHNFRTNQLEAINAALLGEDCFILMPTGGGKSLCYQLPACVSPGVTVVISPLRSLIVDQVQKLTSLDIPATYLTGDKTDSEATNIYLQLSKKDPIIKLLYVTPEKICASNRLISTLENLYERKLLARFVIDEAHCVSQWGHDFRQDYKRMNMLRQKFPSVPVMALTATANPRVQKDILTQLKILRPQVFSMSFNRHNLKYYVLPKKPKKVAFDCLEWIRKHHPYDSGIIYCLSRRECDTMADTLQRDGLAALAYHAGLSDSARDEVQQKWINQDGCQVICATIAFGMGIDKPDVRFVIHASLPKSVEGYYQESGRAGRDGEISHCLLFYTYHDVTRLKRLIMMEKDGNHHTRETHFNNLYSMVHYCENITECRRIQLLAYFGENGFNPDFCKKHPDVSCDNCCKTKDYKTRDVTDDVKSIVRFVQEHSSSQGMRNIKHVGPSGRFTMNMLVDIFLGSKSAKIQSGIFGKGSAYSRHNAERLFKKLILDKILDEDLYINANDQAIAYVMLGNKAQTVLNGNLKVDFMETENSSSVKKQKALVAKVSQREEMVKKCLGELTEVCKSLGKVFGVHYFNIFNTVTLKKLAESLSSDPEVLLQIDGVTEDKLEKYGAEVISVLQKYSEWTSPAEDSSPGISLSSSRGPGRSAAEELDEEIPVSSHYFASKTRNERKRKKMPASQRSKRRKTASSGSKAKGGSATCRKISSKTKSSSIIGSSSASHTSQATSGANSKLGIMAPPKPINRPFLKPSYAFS
How it was run: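 Michaelis–Menten analysis of BLM ATPase activity with and without test compound, replotted as a Lineweaver–Burk double-reciprocal plot. Each point is the mean ± SD of quadruplicate determinations, and the data shown represent three independent experiments.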

[2] = tested on: PSNG13 cells (BLM-defective GM08505-derived BS cells); experiment: sister chromatid exchange frequency in BLM-defective cells; type: cell-based, human; conditions: cells lacking BLM (PSNG13)
WRN = WRN (Homo sapiens, UniProt Q14191); experiment: gel-based DNA unwinding assay, WRN; type: biochemical; conditions: from gel-based IC50 values
Sequence of WRN (Q14191 whole entry): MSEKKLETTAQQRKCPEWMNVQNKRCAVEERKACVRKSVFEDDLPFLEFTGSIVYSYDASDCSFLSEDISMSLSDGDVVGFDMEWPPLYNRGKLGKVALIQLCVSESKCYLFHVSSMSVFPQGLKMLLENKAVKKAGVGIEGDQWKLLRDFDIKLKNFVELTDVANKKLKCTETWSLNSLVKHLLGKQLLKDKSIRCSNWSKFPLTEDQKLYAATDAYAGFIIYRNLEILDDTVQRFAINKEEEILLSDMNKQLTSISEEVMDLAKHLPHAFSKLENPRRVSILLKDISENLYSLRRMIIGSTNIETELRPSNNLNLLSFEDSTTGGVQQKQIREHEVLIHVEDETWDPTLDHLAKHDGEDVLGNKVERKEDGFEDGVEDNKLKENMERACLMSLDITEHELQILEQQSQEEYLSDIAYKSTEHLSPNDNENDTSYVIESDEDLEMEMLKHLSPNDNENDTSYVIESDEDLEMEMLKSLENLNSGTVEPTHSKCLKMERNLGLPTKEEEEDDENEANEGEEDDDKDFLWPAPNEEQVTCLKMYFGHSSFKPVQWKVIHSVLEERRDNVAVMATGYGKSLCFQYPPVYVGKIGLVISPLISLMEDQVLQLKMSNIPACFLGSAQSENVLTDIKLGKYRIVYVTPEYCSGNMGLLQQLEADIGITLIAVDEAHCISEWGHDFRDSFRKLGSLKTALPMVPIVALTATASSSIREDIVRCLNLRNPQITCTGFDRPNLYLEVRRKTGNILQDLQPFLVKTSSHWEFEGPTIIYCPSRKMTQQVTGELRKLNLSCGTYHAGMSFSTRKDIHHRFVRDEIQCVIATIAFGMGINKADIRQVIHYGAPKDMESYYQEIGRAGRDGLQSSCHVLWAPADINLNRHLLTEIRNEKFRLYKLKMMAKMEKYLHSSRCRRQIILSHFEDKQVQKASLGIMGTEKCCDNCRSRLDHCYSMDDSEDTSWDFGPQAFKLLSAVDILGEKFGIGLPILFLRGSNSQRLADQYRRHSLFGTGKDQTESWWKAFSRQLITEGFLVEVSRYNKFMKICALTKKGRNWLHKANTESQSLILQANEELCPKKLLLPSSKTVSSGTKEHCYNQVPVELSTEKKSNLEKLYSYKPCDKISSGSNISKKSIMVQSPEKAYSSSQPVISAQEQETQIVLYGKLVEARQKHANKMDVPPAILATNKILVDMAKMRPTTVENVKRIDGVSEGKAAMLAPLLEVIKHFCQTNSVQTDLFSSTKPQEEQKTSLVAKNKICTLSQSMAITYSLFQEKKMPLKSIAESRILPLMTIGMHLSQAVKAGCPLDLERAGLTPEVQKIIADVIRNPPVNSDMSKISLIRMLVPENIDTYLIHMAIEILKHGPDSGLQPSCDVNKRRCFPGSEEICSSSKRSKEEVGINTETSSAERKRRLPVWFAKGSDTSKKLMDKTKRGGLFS

[3] = tested on: PSNF5 cells (BLM-complemented GM08505-derived BS cells); experiment: sister chromatid exchange frequency in BLM-complemented cells; type: cell-based, human; conditions: cells expressing BLM (PSNF5)
BLM = BLM (Homo sapiens, UniProt P54132); experiment: fluorescence polarization analysis of BLM binding to single-stranded DNA
Sequence of BLM (P54132 whole entry): as the sequence (P54132 whole entry) above

WRN helicase = conditions: cited from earlier work
BLM-positive cells = conditions: cited from earlier work
[4] = tested on: sister chromatid exchanges; conditions: cited from earlier work

Sequence of BLM helicase (P54132 whole entry): as above

Row | SMILES | IC50 (BLM) (BLM helicase) | also measured
1 | O=C(Nc1ccc(Cl)cc1)Nc1nnc(-c2ccncc2)s1 [Compound 8] | drastic loss in activity | –
2 | O=C(Cc1ccc2ccccc2c1)Nc1nnc(-c2ccncc2)s1 [Compound 7c] | weakly active or inactive | –
3 | O=c1c(Nc2ccc(Cl)c(Cl)c2)c(Nc2nnc(-c3ccncc3)s2)c1=O [Compound 7g] | – | solubility (in words) [1]: not improved over (1)
4 | N#Cc1cc(NC(=O)Nc2nnc(-c3ccncc3)s2)ccc1-c1cn[nH]c1 [Compound 33] | comparable activity to the probe compound | mode of BLM inhibition (BLM ATPase activity; Lineweaver-Burk double reciprocal plot): non-ATP competitive BLM inhibitor; effect on apparent Km of BLM ATPase activity (BLM ATPase activity; single-stranded oligonucleotide as DNA effector): does not affect the apparent Km value; induction of SCEs [2]: no further increase in SCEs; selectivity for BLM over WRN (WRN): greater than 6 fold; induction of SCEs [3]: significant and dose-dependent induction of SCEs; displacement of DNA binding to BLM versus related DNA helicases (BLM): selective displacement of DNA binding to BLM over related DNA helicases; inhibition of BLM binding to single-stranded DNA (BLM): dose-dependent inhibition
5 | O=C(Nc1ccc(Cl)c(Cl)c1)Nc1nnc(-c2ccccc2)s1 [Compound 4a] | inactivity | –
6 | N#Cc1cc(NC(=O)Nc2nnc(-c3ccncc3)s2)ccc1-c1ccc[nH]1 [Compound 36] | good activity | –
7 | O=C(Nc1ccc(Cl)c(Cl)c1)Nc1ccc(-c2ccncc2)s1 [Compound 6a] | loss of activity | –
8 | O=C(Nc1ccccc1)Nc1nnc(-c2ccncc2)s1 [Compound 9] | drastic loss in activity | –
9 | O=C(Nc1nnc(-c2ccncc2)s1)Oc1ccc2ccccc2c1 [Compound 7d] | weakly active or inactive | –
10 | CCCOCN1C(=O)C=CC1=O [NSC19630] | – | WRN helicase inhibition (WRN helicase): small molecule inhibitor of WRN helicase
11 | N#Cc1cc(NC(=O)Nc2nnc(-c3ccncc3)s2)ccc1Br [Compound 23] | – | solubility (in words) [1]: noticeably diminished aqueous/DMSO solubility
12 | N=C(Nc1ccc(Cl)c(Cl)c1)Nc1nnc(-c2ccncc2)s1 [Compound 7b] | weakly active or inactive | –
13 | N#C/N=C(/Nc1ccc(F)c(C(F)(F)F)c1)Nc1nnc(-c2ccncc2)s1 [Compound 7f] | weakly active or inactive | –
14 | O=S(=O)(Cc1ccc(Cl)c(Cl)c1)Nc1nnc(-c2ccncc2)s1 [Compound 7e] | weakly active or inactive | –
15 | N#Cc1cc(NC(=O)Nc2nnc(-c3ccncc3)s2)ccc1Cl [Compound 10] | – | improvement in potency when 3-Cl is replaced with cyano (BLM helicase; relative to compound 1, BLM gel-based IC50): 4 fold; solubility (in words) [1]: noticeably diminished aqueous/DMSO solubility; also recorded: diminished solubility compared with 33
16 | O=C(Nc1ccc(Cl)c(Cl)c1)Nc1nnc(-c2ccncc2)o1 [Compound 6d] | loss of activity | –
17 | N#Cc1ccc(NC(=O)Nc2nnc(-c3ccncc3)s2)cc1Br [Compound 24] | – | solubility (in words) [1]: noticeably diminished aqueous/DMSO solubility
18 | O=C(Nc1ccc(Cl)c(Cl)c1)Nc1nnc(-c2ccccn2)s1 [Compound 4b] | inactivity | –
19 | CN(C(=O)Nc1ccc2ccccc2c1)c1nnc(-c2ccncc2)s1 [Compound 7h] | complete loss of activity | –
20 | O=C(Nc1ccc(-n2ccnc2)c(F)c1)Nc1nnc(-c2ccncc2)s1 [Compound 35] | good activity | –
21 | O=C(Nc1ccc(F)c(C(F)(F)F)c1)Nc1nnc(-c2ccncc2)s1 [ML216] | – | antiproliferative activity (BLM-positive cells): selective antiproliferative activity in BLM-positive cells; induction of sister chromatid exchanges [4]: induce sister chromatid exchanges
22 | O=C(Nc1ccc(Cl)c(Cl)c1)Nc1ncc(-c2ccncc2)s1 [Compound 6c] | completely inactive | –
